Assay results: PMC9826235 (Chembiochem, 2022)

Tested on: monoclonal anti-HpTGEKP antibody
Format: binding, mouse
Conditions: gas phase complex dissociation; for TambΔSmg# / ΔGm0g# / ΔHm0g#: neutral and resting complex, Tamb 298 K, two measurement series except 02; for ΔHm0g# (approximate values in running text): text rounding of Table 3
Summary of the method: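 Test phospho-hexapeptides and monoclonal antibody, each in 200 mM ammonium acetate, were mixed at a 3:1 peptide:antibody molar ratio. The mixtures were nano-electrosprayed, and multiply charged immune complex ions underwent gas phase dissociation; an unphosphorylated hexapeptide served as control. Data were duplicate series (mean, SD), fitted with a Boltzmann sigmoid. Enthalpies came from Arrhenius and Gibbs-Helmholtz plots taken at 1/Tamb.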

Substance	TambΔSmg#	ΔGm0g#	ΔHm0g#	ΔHm0g# (approximate values in running text)
HpTGERP [compound 02]	-15.74 kcal/mol	+64.79 kJ/mol	-0.261 kcal/mol	
HpTEEKP [compound 09]	-15.93 kcal/mol	+64.64 kJ/mol	-0.485 kcal/mol	approx. −2.0 kJ/mol
HpTGKKP [compound 05]	-15.06 kcal/mol	+64.84 kJ/mol	+1.81 kJ/mol	approx. +0.3 kJ/mol
HpTGEKL [compound 07]	-15.82 kcal/mol	+64.69 kJ/mol	-0.363 kcal/mol	
HpTREKP [compound 10]	-15.43 kcal/mol	+64.83 kJ/mol	+0.28 kJ/mol	~+1.8 kJ/mol
HpSGERP [compound 06]	-15.87 kcal/mol	+64.65 kJ/mol	-0.418 kcal/mol	
HpTGEKP [compound 01]	-15.8 kcal/mol	+64.75 kJ/mol	-0.33 kcal/mol	
